# Reference: ChEMBL document CHEMBL1914319 (Bioorg Med Chem, 2011)
# pIC50: −log10 of the molar value.
# What was measured:
# [1] = tested on: HeLa; assay: Antiproliferative activity against human HeLa cells after 48 hrs by MTT assay; format: functional, cell-based
# In short: (§1)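 1×10^4 cells/well seeded and held 24 h at 37 °C, 5% CO2. Viability read after 48 h by MTT (4 h, 37 °C), DMSO solubilization, A570. Three independent experiments, mean ± SD.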
# [2] = biological target: Telomerase reverse transcriptase (Homo sapiens, UniProt O14746); assay: Inhibition of telomerase in human SW1116 cells after 24 hrs by TRAP-PCR-ELISA assay; format: cell-based, SW 1116
# In short: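 Cells kept in DMEM with 10% FBS, streptomycin and penicillin at 37 °C, 5% CO2. Lysed in RIPA on ice for 30 min, supernatant cleared at 12,000g. Extract used in a TRAP kit, 35 PCR cycles, ELISA read at 490 nm. Mean ± SD.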
# [3] = tested on: HepG2; assay: Antiproliferative activity against human HepG2 cells after 48 hrs by MTT assay; format: functional, cell-based; conditions: HepG2, 48 h; in short: as §1
# [4] = Antiproliferative activity against human SW1116 cells after 48 hrs by MTT assay; format: functional, cell-based; conditions: SW 1116, 48 h; in short: as §1
# [5] = tested on: BGC-823; assay: Antiproliferative activity against human BGC823 cells after 48 hrs by MTT assay; format: functional, cell-based; conditions: BGC-823, 48 h; in short: as §1
# Telomerase reverse transcriptase, sequence (O14746 whole entry): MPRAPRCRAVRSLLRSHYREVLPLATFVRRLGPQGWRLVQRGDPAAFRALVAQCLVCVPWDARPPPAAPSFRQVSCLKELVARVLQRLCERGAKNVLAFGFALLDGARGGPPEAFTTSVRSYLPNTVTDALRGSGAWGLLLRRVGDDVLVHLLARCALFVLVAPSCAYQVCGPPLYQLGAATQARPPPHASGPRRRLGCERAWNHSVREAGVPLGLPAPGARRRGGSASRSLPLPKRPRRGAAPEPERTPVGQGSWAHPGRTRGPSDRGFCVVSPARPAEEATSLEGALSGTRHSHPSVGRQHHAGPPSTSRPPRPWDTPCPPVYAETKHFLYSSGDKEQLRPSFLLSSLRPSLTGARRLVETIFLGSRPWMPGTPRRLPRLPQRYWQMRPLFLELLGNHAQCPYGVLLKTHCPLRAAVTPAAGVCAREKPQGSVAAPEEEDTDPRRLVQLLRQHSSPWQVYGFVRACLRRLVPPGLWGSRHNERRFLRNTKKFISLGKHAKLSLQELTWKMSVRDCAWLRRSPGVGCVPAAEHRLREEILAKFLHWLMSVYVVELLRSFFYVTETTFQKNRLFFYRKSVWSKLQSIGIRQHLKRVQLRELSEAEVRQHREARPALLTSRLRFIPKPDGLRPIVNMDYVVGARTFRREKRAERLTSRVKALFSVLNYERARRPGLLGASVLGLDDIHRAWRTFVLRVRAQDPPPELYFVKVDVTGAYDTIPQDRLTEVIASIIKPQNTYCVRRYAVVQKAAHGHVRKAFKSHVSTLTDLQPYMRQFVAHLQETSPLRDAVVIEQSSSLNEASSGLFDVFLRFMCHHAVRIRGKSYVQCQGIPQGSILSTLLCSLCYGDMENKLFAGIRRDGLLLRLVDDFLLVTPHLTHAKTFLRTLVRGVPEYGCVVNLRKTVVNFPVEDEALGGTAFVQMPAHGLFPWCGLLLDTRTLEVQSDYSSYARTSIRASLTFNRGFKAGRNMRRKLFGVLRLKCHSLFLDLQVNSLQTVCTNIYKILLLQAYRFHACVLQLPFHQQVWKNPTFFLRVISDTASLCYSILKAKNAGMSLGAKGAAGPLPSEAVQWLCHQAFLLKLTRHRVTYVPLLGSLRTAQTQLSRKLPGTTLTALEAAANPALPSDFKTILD
Structure (SMILES),pIC50 [1],pIC50 [2],pIC50 [3],pIC50 [4],pIC50 [5]
c1ccc(CSc2nnc(-c3ccc4c(c3)OCCO4)o2)cc1,4.39,5.09,4.49,4.50,4.47
Cc1cccc(CSc2nnc(-c3ccc4c(c3)OCCO4)o2)c1,4.48,5.49,4.48,4.57,4.51
O=[N+]([O-])c1ccc(CSc2nnc(-c3ccc4c(c3)OCCO4)o2)cc1,4.56,5.57,4.45,4.83,4.64
Fc1ccccc1CSc1nnc(-c2ccc3c(c2)OCCO3)o1,4.38,5.53,4.62,4.66,4.54
O=[N+]([O-])c1ccccc1CSc1nnc(-c2ccc3c(c2)OCCO3)o1,4.49,4.92,4.42,4.68,4.63
Cc1ccc(CSc2nnc(-c3ccc4c(c3)OCCO4)o2)cc1,4.34,5.30,4.38,4.49,4.50
Fc1ccc(CSc2nnc(-c3ccc4c(c3)OCCO4)o2)cc1,4.39,5.44,4.42,4.67,4.54
O=[N+]([O-])c1cccc(CSc2nnc(-c3ccc4c(c3)OCCO4)o2)c1,4.45,5.33,4.42,4.52,4.63
Clc1ccc(CSc2nnc(-c3ccc4c(c3)OCCO4)o2)cc1,4.55,5.54,4.54,4.55,4.65
Ic1ccc(CSc2nnc(-c3ccc4c(c3)OCCO4)o2)cc1,4.51,5.44,4.51,4.53,4.64
Cc1ccccc1CSc1nnc(-c2ccc3c(c2)OCCO3)o1,4.72,5.90,4.66,4.62,4.65
Brc1ccccc1CSc1nnc(-c2ccc3c(c2)OCCO3)o1,4.65,5.69,4.70,4.85,4.67
Brc1cccc(CSc2nnc(-c3ccc4c(c3)OCCO4)o2)c1,4.59,5.61,4.60,4.70,4.69
Brc1ccc(CSc2nnc(-c3ccc4c(c3)OCCO4)o2)cc1,4.63,5.78,5.07,4.61,4.65
Clc1ccccc1CSc1nnc(-c2ccc3c(c2)OCCO3)o1,4.43,5.23,4.65,4.53,4.65
Clc1cccc(CSc2nnc(-c3ccc4c(c3)OCCO4)o2)c1,4.50,5.63,4.48,4.60,4.57
Fc1cccc(F)c1CSc1nnc(-c2ccc3c(c2)OCCO3)o1,4.36,4.80,4.38,4.44,4.44
Fc1ccc(CSc2nnc(-c3ccc4c(c3)OCCO4)o2)c(F)c1,4.38,5.61,4.41,4.53,4.52
Ic1ccccc1CSc1nnc(-c2ccc3c(c2)OCCO3)o1,4.70,5.74,5.14,4.91,4.72
O=c1[nH]cc(F)c(=O)[nH]1 [FLUOROURACIL],3.96,–,–,4.02,4.00
